The M2OR odorant receptor database

Tests used:
Details in all cases: stereoisomer not certain
[1] = target: T1, OR2A1 (Homo sapiens) (UniProt Q8NGT9)
T1 sequence (whole entry): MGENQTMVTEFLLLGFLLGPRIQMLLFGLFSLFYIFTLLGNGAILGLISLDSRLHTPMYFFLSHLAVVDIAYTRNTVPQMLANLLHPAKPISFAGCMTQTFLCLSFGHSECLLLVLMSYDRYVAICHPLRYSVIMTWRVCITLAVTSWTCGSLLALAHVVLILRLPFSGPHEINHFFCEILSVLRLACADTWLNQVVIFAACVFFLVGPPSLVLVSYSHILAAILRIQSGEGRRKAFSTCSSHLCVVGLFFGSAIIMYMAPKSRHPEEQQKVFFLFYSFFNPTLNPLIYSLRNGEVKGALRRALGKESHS
Summary of the method: (§1)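 Values were gathered from published papers (main text and supplementary material), with extra details requested from the original authors when needed, and checked for typos and inconsistencies. Each receptor–molecule pair is called responsive (active) if the original authors judged the measured signal statistically different from baseline, and non-responsive (inactive) otherwise. Assay methods varied by source, often transient mammalian cell-line luciferase assays. Recorded details include cell line, G-protein, co-transfected protein and tags.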

[2] = test system: OR2A1 S168C
Sequence of OR2A1 S168C (as listed by the source, stated change not applied): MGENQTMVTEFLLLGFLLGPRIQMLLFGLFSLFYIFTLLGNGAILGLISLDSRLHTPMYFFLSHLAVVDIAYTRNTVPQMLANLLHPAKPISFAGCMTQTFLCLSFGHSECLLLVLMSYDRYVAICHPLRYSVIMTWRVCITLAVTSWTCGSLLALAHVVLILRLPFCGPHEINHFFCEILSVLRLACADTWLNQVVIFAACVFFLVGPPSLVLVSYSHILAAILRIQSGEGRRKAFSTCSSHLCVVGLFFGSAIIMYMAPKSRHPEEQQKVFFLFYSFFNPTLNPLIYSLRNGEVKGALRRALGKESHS
Summary of the method: as §1

[3] = test system: OR2A1 T73A R74C S168C
Summary of the method: as §1

[4] = target: OR2A12 (Homo sapiens) (UniProt Q8NGT7)
Sequence of OR2A12 (Homo sapiens) (Q8NGT7 whole entry): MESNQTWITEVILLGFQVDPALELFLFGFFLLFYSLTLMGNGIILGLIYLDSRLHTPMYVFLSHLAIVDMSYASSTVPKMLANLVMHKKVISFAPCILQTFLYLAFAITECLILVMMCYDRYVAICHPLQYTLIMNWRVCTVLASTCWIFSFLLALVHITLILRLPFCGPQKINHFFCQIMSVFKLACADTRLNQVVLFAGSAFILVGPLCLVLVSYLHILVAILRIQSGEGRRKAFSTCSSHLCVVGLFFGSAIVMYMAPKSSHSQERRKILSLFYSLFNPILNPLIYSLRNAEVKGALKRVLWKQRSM
Summary of the method: as §1

[5] = target: OR2A14 (Homo sapiens) (UniProt Q96R47)
Sequence of OR2A14 (Homo sapiens) (Q96R47 whole entry): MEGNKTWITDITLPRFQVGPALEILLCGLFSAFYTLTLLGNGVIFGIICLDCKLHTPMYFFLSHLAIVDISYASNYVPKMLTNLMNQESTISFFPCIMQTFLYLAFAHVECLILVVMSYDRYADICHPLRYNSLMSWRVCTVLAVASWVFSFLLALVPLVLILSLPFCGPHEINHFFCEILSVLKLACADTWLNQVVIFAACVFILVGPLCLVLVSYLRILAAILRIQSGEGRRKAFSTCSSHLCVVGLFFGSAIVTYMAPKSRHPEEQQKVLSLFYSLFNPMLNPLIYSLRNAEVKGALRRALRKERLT
Summary of the method: as §1

[6] = target: OR2A2 (Homo sapiens) (UniProt Q6IF42)
Sequence of OR2A2 (Homo sapiens) (Q6IF42 whole entry): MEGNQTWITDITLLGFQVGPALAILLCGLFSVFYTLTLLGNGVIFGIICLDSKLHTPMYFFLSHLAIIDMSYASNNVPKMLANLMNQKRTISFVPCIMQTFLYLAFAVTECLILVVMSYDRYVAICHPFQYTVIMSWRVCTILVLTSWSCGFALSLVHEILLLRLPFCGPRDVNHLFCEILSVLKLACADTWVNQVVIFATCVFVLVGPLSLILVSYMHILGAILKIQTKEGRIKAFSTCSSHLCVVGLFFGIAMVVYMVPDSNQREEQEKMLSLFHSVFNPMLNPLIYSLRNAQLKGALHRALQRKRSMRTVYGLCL
Summary of the method: as §1

[7] = target: OR2A25 (Homo sapiens) (UniProt A4D2G3)
Sequence of OR2A25 (Homo sapiens) (A4D2G3 whole entry): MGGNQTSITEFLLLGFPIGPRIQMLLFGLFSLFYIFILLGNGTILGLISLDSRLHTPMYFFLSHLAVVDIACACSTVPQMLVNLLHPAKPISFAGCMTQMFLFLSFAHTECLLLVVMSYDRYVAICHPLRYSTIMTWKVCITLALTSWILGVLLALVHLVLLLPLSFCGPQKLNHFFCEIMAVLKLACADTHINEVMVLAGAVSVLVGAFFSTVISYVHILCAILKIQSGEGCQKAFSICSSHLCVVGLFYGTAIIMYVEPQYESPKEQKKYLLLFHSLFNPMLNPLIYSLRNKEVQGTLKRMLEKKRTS
Summary of the method: as §1

[8] = test system: OR2A2
Sequence of OR2A2 (as listed by the source): as the sequence (Q6IF42 whole entry) above, with F280L counted along it
Summary of the method: as §1

[9] = target: OR2A4 (Homo sapiens) (UniProt O95047)
Sequence of OR2A4 (Homo sapiens) (O95047 whole entry): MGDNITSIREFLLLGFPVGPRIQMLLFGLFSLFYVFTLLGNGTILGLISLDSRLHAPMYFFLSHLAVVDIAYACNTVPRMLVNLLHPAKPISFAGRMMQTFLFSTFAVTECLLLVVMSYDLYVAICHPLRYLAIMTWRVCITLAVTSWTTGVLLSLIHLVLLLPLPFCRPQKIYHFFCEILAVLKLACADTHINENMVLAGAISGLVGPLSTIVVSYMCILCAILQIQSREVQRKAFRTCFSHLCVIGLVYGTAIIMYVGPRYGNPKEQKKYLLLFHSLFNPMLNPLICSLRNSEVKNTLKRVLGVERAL
Summary of the method: as §1

[10] = target: OR2A5 (Homo sapiens) (UniProt Q96R48)
Sequence of OR2A5 (Homo sapiens) (Q96R48 whole entry): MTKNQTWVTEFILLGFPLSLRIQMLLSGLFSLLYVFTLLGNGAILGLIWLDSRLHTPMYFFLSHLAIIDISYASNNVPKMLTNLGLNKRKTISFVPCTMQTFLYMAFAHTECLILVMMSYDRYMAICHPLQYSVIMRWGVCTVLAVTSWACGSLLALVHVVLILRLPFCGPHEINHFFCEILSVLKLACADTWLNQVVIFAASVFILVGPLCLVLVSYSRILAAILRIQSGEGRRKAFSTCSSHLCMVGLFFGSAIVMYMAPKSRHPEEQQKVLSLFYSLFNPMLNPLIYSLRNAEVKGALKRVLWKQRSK
Summary of the method: as §1

[11] = test system: OR2A5 I126V A202S A255T
Summary of the method: as §1

[12] = target: T2, OR2A7 (Homo sapiens) (UniProt Q96R45)
T2 sequence (whole entry): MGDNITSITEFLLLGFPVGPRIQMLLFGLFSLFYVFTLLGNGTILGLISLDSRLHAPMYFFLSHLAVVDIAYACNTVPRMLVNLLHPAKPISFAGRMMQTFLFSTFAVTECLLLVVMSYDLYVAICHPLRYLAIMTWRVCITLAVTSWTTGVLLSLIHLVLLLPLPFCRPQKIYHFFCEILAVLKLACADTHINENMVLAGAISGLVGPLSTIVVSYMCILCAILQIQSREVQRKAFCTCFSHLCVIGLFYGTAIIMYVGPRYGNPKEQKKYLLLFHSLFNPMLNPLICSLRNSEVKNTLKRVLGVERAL
Summary of the method: as §1

[13] = test system: OR2A7
Sequence of OR2A7 (as listed by the source): as the sequence (O95047 whole entry) above, with R238C, V250F counted along it
Summary of the method: as §1

[14] = target: OR2AE1 (Homo sapiens) (UniProt Q8NHA4)
Sequence of OR2AE1 (Homo sapiens) (Q8NHA4 whole entry): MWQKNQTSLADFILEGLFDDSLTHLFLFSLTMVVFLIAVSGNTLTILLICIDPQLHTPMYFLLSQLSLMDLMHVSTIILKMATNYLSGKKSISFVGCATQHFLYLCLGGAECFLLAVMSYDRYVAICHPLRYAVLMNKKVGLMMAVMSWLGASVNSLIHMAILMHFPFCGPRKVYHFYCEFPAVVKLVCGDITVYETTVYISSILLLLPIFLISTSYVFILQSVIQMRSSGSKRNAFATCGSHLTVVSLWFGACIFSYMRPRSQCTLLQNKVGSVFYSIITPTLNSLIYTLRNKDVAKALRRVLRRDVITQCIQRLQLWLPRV
Summary of the method: as §1

[15] = target: OR2AG1 (Homo sapiens) (UniProt Q9H205)
Sequence of OR2AG1 (Homo sapiens) (Q9H205 whole entry): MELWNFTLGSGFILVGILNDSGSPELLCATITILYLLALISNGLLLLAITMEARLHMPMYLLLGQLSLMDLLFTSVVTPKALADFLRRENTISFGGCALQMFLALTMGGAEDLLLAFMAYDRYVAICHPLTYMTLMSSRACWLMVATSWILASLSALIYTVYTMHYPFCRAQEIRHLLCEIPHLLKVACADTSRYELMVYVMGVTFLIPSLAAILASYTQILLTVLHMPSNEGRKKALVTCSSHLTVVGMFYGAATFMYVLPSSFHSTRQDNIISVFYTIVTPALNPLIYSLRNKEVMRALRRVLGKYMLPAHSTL
Summary of the method: as §1

[16] = target: OR2AG2 (Homo sapiens) (UniProt A6NM03)
Sequence of OR2AG2 (Homo sapiens) (A6NM03 whole entry): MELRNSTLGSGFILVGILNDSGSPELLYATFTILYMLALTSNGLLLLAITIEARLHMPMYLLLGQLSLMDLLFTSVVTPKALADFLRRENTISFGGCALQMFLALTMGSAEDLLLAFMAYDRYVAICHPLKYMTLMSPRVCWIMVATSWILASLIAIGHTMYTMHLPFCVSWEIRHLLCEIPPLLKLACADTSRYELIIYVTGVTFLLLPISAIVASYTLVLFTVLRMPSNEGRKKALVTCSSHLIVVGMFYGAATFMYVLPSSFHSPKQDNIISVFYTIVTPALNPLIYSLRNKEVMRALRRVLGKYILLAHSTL
Summary of the method: as §1

[17] = target: OR2AK2 (Homo sapiens) (UniProt Q8NG84)
Sequence of OR2AK2 (Homo sapiens) (Q8NG84 whole entry): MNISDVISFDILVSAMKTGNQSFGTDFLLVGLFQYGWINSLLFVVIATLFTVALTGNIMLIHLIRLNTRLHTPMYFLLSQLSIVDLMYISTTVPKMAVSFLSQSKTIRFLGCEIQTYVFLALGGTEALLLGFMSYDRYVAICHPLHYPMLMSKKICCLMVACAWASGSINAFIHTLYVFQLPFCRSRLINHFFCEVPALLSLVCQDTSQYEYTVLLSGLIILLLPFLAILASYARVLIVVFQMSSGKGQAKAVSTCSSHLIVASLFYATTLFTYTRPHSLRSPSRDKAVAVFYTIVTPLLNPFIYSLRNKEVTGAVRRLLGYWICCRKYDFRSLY
Summary of the method: as §1

[18] = target: OR2AP1 (Homo sapiens) (UniProt Q8NGE2)
Sequence of OR2AP1 (Homo sapiens) (Q8NGE2 whole entry): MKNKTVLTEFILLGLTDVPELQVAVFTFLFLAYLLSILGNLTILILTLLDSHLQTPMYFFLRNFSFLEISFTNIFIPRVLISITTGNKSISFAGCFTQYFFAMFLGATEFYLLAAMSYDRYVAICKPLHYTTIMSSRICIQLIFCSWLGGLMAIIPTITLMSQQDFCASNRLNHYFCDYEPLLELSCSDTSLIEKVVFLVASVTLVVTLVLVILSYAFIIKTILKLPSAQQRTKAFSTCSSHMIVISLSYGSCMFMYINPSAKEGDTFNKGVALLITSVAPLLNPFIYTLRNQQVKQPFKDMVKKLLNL
Summary of the method: as §1

[19] = target: OR2AT4 (Homo sapiens) (UniProt A6NND4)
Sequence of OR2AT4 (Homo sapiens) (A6NND4 whole entry): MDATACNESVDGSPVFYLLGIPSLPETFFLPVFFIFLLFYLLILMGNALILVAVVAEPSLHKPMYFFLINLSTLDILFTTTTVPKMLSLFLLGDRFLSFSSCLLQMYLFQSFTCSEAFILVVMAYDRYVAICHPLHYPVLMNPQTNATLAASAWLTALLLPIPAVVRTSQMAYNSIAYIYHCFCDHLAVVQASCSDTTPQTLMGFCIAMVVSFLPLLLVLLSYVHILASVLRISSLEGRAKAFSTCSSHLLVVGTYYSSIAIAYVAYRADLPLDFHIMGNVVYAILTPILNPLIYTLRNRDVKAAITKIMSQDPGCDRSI
Summary of the method: as §1

[20] = target: OR2AJ1 (Homo sapiens) (UniProt Q8NGZ0)
Sequence of OR2AJ1 (Homo sapiens) (Q8NGZ0 whole entry): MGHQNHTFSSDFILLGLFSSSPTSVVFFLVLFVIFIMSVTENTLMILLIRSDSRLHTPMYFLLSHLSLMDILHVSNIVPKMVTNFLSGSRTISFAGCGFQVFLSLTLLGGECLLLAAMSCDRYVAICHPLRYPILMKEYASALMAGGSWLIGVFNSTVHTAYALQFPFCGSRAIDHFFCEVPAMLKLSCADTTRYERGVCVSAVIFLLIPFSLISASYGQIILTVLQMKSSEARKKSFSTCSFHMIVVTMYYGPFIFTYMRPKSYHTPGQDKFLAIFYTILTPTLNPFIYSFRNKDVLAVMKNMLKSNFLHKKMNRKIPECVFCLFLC
Summary of the method: as §1

Measured: odorant receptor agonist call

C=CCOC(=O)Cc1ccccc1
not listed: [20]
inactive: all other assays above

Cc1cccc(C)c1
inactive: [1] | [12]

Cc1c([N+](=O)[O-])c(C)c([N+](=O)[O-])c(C(C)(C)C)c1[N+](=O)[O-]
not listed: [2] | [3] | [8] | [11] | [13]
inactive: all other assays above

COc1ccc(C=O)cc1
inactive: [1] | [12]
